For 16 compounds, EC50 results are on record in ChEMBL document CHEMBL1146878, “A novel class of AMPA receptor allosteric modulators. Part 1: design, synthesis, and SAR of 3-aryl-4-cyano-5-substituted-heteroaryl-2-carboxylic acid derivatives” (Bioorg Med Chem Lett, 2006).

As a reminder, the EC50 is the concentration that produces a half-maximal response.

Bounds are passed on as bounds.

Common to all, as to type: functional, cell-based
Test [1] has as its target T1, Glutamate receptor 4 (Homo sapiens, UniProt P48058). The experiment in a line: Activity against human GLUR4 flop expressed in HEK293 cells assessed as glutamate-stimulated calcium influx by FLIPR assay. Summed up: (§1)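 Stably transfected HEK-293 cells expressing homomeric GluR4 (flip or flop splice form) loaded with 8 µM Fluo3-AM for 60 min in HEPES-buffered saline (5 mM CaCl2, 5.5 mM glucose). Compounds from DMSO (0.1–3 µM) co-applied with 100 µM glutamate; calcium influx read by FLIPR. Duplicate 10-point curves; response expressed as % of 100 µM cyclothiazide, EC50 calculated.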

Test [2] concerns the target T1, Glutamate receptor 4. In words: Activity against human GLUR4 flip expressed in HEK293 cells assessed as glutamate-stimulated calcium influx by FLIPR assay. Summed up:
as §1

For test [3], the target named is T2, Glutamate receptor 2 (Homo sapiens, UniProt P42262). In words: Activity against human GLUR2 flip expressed in HEK293 cells assessed as glutamate-stimulated calcium influx by FLIPR assay.
Test [4] has as its target T2, Glutamate receptor 2. In words: Activity against human GLUR2 flop expressed in HEK293 cells assessed as glutamate-stimulated calcium influx by FLIPR assay.

T2 sequence (P42262 whole entry): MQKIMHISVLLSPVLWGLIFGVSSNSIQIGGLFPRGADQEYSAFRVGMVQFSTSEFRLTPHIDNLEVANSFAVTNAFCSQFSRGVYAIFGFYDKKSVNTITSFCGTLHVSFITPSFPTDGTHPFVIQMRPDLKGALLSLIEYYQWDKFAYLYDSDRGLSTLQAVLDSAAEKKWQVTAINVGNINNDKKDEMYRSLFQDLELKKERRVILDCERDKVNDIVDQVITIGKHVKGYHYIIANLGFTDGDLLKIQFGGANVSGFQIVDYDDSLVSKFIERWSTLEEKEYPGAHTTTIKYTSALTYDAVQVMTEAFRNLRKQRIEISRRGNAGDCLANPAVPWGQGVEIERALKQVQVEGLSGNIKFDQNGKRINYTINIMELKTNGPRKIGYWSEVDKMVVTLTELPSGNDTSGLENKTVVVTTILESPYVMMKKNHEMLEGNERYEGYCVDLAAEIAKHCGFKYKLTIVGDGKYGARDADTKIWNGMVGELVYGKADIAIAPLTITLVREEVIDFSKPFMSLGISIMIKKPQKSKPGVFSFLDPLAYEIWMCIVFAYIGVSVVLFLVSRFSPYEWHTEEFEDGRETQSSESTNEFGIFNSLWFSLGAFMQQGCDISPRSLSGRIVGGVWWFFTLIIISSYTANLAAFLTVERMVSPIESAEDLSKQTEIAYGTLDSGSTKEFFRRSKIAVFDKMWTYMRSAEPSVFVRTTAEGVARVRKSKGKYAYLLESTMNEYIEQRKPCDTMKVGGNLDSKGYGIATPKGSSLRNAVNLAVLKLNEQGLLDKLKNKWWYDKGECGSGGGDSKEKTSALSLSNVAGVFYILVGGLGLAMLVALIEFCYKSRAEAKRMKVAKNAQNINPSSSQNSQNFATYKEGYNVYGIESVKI
T1 sequence (P48058 whole entry, canonical isoform): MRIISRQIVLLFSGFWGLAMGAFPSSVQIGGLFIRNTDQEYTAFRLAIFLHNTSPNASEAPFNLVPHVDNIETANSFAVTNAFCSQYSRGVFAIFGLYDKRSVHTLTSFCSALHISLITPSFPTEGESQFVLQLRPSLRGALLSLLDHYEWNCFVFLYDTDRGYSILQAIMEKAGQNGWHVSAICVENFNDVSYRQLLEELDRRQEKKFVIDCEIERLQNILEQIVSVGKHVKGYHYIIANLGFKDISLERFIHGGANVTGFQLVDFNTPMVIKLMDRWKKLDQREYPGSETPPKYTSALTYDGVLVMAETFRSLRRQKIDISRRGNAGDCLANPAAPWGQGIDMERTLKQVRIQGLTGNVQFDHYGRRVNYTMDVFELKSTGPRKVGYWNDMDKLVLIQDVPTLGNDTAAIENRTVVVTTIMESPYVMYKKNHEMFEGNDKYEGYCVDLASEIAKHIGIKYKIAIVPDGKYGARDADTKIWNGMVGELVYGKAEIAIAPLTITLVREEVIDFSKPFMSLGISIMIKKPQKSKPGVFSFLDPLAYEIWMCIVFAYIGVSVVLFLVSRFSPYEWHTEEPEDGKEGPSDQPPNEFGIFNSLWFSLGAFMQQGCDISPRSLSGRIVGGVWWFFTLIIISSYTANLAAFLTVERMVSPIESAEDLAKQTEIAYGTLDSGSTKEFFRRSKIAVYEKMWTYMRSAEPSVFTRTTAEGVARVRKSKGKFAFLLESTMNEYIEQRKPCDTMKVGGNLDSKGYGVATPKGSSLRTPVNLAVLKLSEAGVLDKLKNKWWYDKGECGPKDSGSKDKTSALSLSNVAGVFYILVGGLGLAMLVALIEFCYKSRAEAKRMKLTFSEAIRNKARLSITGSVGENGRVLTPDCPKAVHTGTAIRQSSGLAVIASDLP

In the case of `CCCSc1sc(C(=O)O)c(-c2ccc(C(C)(C)C)cc2)c1C#N`, the results for the EC50 on Glutamate receptor 4 [1] and on Glutamate receptor 4 [2] were greater than 3000 nM and 2890 nM, respectively.

On to `CC(C)(C)c1ccc(-c2c(C(=O)O)sc(C(F)(F)F)c2C#N)cc1`, for which the EC50 on Glutamate receptor 4 [1] turned out to be 488 nM; on Glutamate receptor 4 [2], 273 nM; on Glutamate receptor 2 [3], 78 nM; at Glutamate receptor 2 [4] it was 231 nM.

Turning to `CC(C)(C)c1ccc(-c2c(C#N)csc2C(=O)O)cc1`, the EC50 at Glutamate receptor 4 [1], on Glutamate receptor 4 [2], on Glutamate receptor 2 [3] and on Glutamate receptor 2 [4] was greater than 3000 nM in each case.

As to `C[S+]([O-])c1sc(C(=O)O)c(-c2ccc(C(C)(C)C)cc2)c1C#N` (stereo not given), the results for the EC50 at Glutamate receptor 4 [1] and at Glutamate receptor 4 [2] were greater than 3000 nM and 489 nM, respectively.

For the compound `CC(C)(C)c1ccc(-c2c(C(=O)O)sc(S(C)(=O)=O)c2C#N)cc1`, the EC50 at Glutamate receptor 4 [1] is greater than 3000 nM; at Glutamate receptor 4 [2] it was 629 nM; at Glutamate receptor 2 [3], 333 nM; at Glutamate receptor 2 [4] it was 1810 nM.

On to `CCOC(=O)c1sc(SC)c(C#N)c1-c1ccc(C(C)(C)C)cc1`, for which the EC50 on Glutamate receptor 4 [1], at Glutamate receptor 4 [2], on Glutamate receptor 2 [3] and on Glutamate receptor 2 [4] was greater than 3000 nM throughout.

Regarding `CSc1c(C#N)c(-c2ccc(C(C)(C)C)cc2)c(C(=O)O)n1C`, the EC50 was determined as 1420 nM at Glutamate receptor 4 [1], 554 nM on Glutamate receptor 4 [2], 684 nM on Glutamate receptor 2 [3] and 663 nM at Glutamate receptor 2 [4].

As for `CSc1sc(C(=O)O)c(-c2ccc(-c3ccccc3)cc2)c1C#N`, the figures for the EC50 at Glutamate receptor 4 [1] and on Glutamate receptor 4 [2] were greater than 3000 nM and 795 nM, respectively.

Take `CC(CNS(=O)(=O)C(C)C)c1ccc(-c2ccc(C#N)cc2)cc1` (stereo not given): the EC50 on Glutamate receptor 4 [1] stood at 1060 nM; at Glutamate receptor 4 [2] it was 420 nM; at Glutamate receptor 2 [3], 559 nM; at Glutamate receptor 2 [4] it was 1910 nM.

With `CC(C)(C)c1ccc(-c2c(C(=O)O)sc(Sc3ccccc3)c2C#N)cc1`, the EC50 at Glutamate receptor 4 [1] and at Glutamate receptor 4 [2] was greater than 3000 nM each time.

With `CC(C)Sc1sc(C(=O)O)c(-c2ccc(C(C)(C)C)cc2)c1C#N`, the values for the EC50 at Glutamate receptor 4 [1] and at Glutamate receptor 4 [2] were greater than 3000 nM and 1870 nM, respectively.

As for `CC(C)(C)c1ccc(-c2c(C(=O)O)sc(N3CCCC3)c2C#N)cc1`, the EC50 is greater than 3000 nM at Glutamate receptor 4 [1], 1010 nM at Glutamate receptor 4 [2], 1140 nM on Glutamate receptor 2 [3] and 2430 nM on Glutamate receptor 2 [4].

For `CCc1sc(C(=O)O)c(-c2ccc(C(C)(C)C)cc2)c1C#N`, the EC50 at Glutamate receptor 4 [1] was determined as 1220 nM; on Glutamate receptor 4 [2], 183 nM; at Glutamate receptor 2 [3], 47 nM; on Glutamate receptor 2 [4], 216 nM.

`CN(C)c1sc(C(=O)O)c(-c2ccc(C(C)(C)C)cc2)c1C#N`: the EC50 at Glutamate receptor 4 [1] is greater than 3000 nM; at Glutamate receptor 4 [2], 474 nM; at Glutamate receptor 2 [3] it was 176 nM; at Glutamate receptor 2 [4] it was 2850 nM.

For `CSc1oc(C(=O)O)c(-c2ccc(C(C)(C)C)cc2)c1C#N`, the EC50 is greater than 3000 nM on Glutamate receptor 4 [1] and 1980 nM on Glutamate receptor 4 [2].

For the compound `CCSc1sc(C(=O)O)c(-c2ccc(C(C)(C)C)cc2)c1C#N`, the EC50 was greater than 3000 nM on Glutamate receptor 4 [1] and 440 nM at Glutamate receptor 4 [2].
